Values belong to the molecule of their own block, whether it stands above or below them.
Tests used:
B16 = experiment: Antiproliferative activity against mouse B16 cells after 72 hrs by MTT assay; format: functional, cell-based; details: B16, 72 h
Method in brief: (§1)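 Murine L1210 lymphoma and B16 melanoma cells in culture were given 72-h continuous exposure to compound, and viability was read by MTT assay. IC50 was taken as the readout.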

L1210 = experiment: Antiproliferative activity against mouse L1210 cells after 72 hrs by MTT assay; format: functional, cell-based; details: L1210, 72 h; method in brief: as §1

SMILES: COc1cc(/C(=C/c2ccccc2)C(C)O)cc(OC)c1OC (configuration not stated)
IC50 (B16): > 100 µM | IC50 (L1210): > 100 µM

SMILES: COc1ccc(/C=C(/c2cc(OC)c(OC)c(OC)c2)C(C)O)cc1[N+](=O)[O-] (configuration not stated)
IC50 (B16): > 100 µM | IC50 (L1210): 67.5 µM

SMILES: COc1cc(/C(=C/c2ccc(Br)cc2)C(C)O)cc(OC)c1OC (configuration not stated)
IC50 (B16): > 100 µM | IC50 (L1210): > 100 µM

Stronger by IC50 (B16), values ahead:

IC50 (B16): 84 µM | IC50 (L1210): 51.5 µM
SMILES: COc1cc(/C=C(/c2cc(OC)c(OC)c(OC)c2)C(C)O)cc(OC)c1OC (configuration not stated)

IC50 (B16): 51.5 µM | IC50 (L1210): 18.5 µM
SMILES: COc1cc(/C(=C/c2ccc(Cl)c(Cl)c2)C(C)O)cc(OC)c1OC (configuration not stated)

IC50 (B16): 17.5 µM | IC50 (L1210): 3.9 µM
SMILES: COc1ccc(/C=C(/c2cc(OC)c(OC)c(OC)c2)C(C)O)cc1 (configuration not stated)

From ChEMBL document CHEMBL1759943, “Design and synthesis of novel enhanced water soluble hydroxyethyl analogs of combretastatin A-4” (Bioorg Med Chem Lett, 2011)
